“And” between values parts separate entries of the source, which are not always exact repeats. Identical values can stand only once.
Columns and labels:
Glutamate NMDA receptor [1] = assay: Inhibition of [3H]5,7-dichlorokynurenic acid(DCKA) binding to N-methyl-d-aspartate receptors(NMDA) of rat brain cortical membranes; type: cell membranes, Membrane
Method in brief: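 [³H]DCKA (15-20 nM) incubated with well-washed rat cortical membranes and nine concentrations (up to 100 µM) in 50 mM HEPES-KOH, pH 7.5, for 30 min on ice. Reaction stopped by filtration and filter-bound radioactivity counted by liquid scintillation. IC50 taken from a sigmoidal fit.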

[2] = molecular target: T1, Glutamate receptor ionotropic, AMPA (Rattus norvegicus) (UniProt P19491+P19492+P19493+P19490); assay: Inhibition of AMPA(glutamate) preferring non-NMDA receptors was measured in oocytes expressing rat brain poly(A)+ RNA. Number of cells examined are 5; type: functional, cell-based; settings: Oocyte
Method in brief: (§1)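 Oocytes injected with rat cerebral cortex poly(A)+ RNA, two-electrode voltage clamp. Currents elicited by 10 µM AMPA. Kb derived from partial concentration-inhibition curves by generalized Cheng-Prusoff, using AMPA EC50 5.89 µM and slope 1.96.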

Mus musculus = assay: In vivo potency in mouse maximum electroshock-inducedseizure after i.v. administration; type: functional; settings: iv
[3] = molecular target: T1, Glutamate receptor ionotropic, AMPA (Rattus norvegicus); assay: Inhibition of AMPA(glutamate) preferring non-NMDA receptors was measured in cultured rat cortical neurons. Number of cells examined are 8
[4] = molecular target: T2, Glutamate NMDA receptor (Rattus norvegicus) (UniProt P35439+Q00959+Q00960+Q00961+Q62645+Q8VHN2+Q9R1M7); assay: Inhibition of NMDA(glycine) receptors was measured in oocytes expressing cloned rat brain receptor subunits (NR1a/2C). Number of cells examined are 7; type: functional, cell-based; settings: Oocyte
[5] = Ratio of binding affinities of NMDA / AMPA
Method in brief: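 Steady-state selectivity index: Kb AMPA divided by Kb NMDA, with both Kb values taken from oocyte recordings.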

[6] = molecular target: T2, Glutamate NMDA receptor (Rattus norvegicus); assay: Inhibition of NMDA(glycine) receptors was measured in oocytes expressing cloned rat brain receptor subunits (NR1a/2C). Number of cells examined are 2; type: functional, cell-based; settings: Oocyte
Glutamate NMDA receptor [7] = assay: Compound was tested for inhibition of [3H]MK-801 binding to N-methyl-d-aspartate receptors(NMDA) of rat brain cortical membranes.; type: cell membranes, Membrane
Method in brief: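 [³H]MK801 displacement in rat brain cortical membranes, run by a previously described method. Compounds with IC50 < 300 µM were counted as potential NMDA antagonists.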

[8] = molecular target: T1, Glutamate receptor ionotropic, AMPA (Rattus norvegicus); assay: Inhibition of AMPA(glutamate) preferring non-NMDA receptors was measured in cultured rat cortical neurons. Number of cells examined are 2
[9] = molecular target: T2, Glutamate NMDA receptor (Rattus norvegicus); assay: Inhibition of NMDA(glycine) receptors was measured in oocytes expressing cloned rat brain receptor subunits (NR1a/2C). Number of cells examined are 4; type: functional, cell-based; settings: Oocyte
[10] = molecular target: T1, Glutamate receptor ionotropic, AMPA (Rattus norvegicus); assay: Inhibition of AMPA(glutamate) preferring non-NMDA receptors was measured in oocytes expressing rat brain poly(A)+ RNA. Number of cells examined are 3; type: functional, cell-based; settings: Oocyte; method in brief: as §1
[11] = molecular target: AMPA receptor (Rattus norvegicus); assay: Inhibition of AMPA(glutamate) preferring non-NMDA receptors was measured in oocytes expressing rat brain poly(A)+ RNA. Number of cells examined are 6; settings: Oocyte
[12] = molecular target: T1, Glutamate receptor ionotropic, AMPA (Rattus norvegicus); assay: Inhibition of AMPA(glutamate) preferring non-NMDA receptors was measured in cultured rat cortical neurons. Number of cells examined are 3
[13] = molecular target: T1, Glutamate receptor ionotropic, AMPA (Rattus norvegicus); assay: Inhibition of AMPA(glutamate) preferring non-NMDA receptors was measured in oocytes expressing rat brain poly(A)+ RNA. Number of cells examined are 4; type: functional, cell-based; settings: Oocyte; method in brief: as §1
[14] = molecular target: T2, Glutamate NMDA receptor (Rattus norvegicus); assay: Inhibition of NMDA(glycine) receptors was measured in oocytes expressing cloned rat brain receptor subunits (NR1a/2C). Number of cells examined are 3; type: functional, cell-based; settings: Oocyte

Cc1cccc2[nH]c(=O)c(O)cc(=O)c12
IC50 (Glutamate NMDA receptor [1]): 13000 nM

O=c1cc(O)c2ccc(Cl)cc2[nH]c1=O
Kb [2]: 2000 nM | IC50 (Glutamate NMDA receptor [1]): 13 nM | ED50 (Mus musculus): 13 mg/kg | Kb [3]: 10000 nM | Kb [4]: 26 nM | Ratio [5]: 77

O=c1cc(O)c(=O)c2ccccc2[nH]1
Kb [6]: > 55000 nM | IC50 (Glutamate NMDA receptor [1]): > 100000 nM

O=Nc1c(O)c2ccccc2[nH]c(=O)c1=O
IC50 (Glutamate NMDA receptor [7]): > 300000 nM

O=c1cc(O)c2ccccc2[nH]c1=O
Kb [8]: 65000 nM | IC50 (Glutamate NMDA receptor [1]): 830 nM | Kb [9]: 1300 nM | Kb [10]: 42000 nM | Ratio [5]: 32

CCc1ccc2c(O)cc(=O)c(=O)[nH]c2c1
IC50 (Glutamate NMDA receptor [1]): 5100 nM

O=c1cc(O)c2cc([N+](=O)[O-])ccc2[nH]c1=O
IC50 (Glutamate NMDA receptor [1]): 12000 nM

O=c1cc(O)c2ccc(Br)cc2[nH]c1=O
IC50 (Glutamate NMDA receptor [1]): 79 nM | Kb [9]: 26 nM | Kb [11]: 2700 nM | Ratio [5]: 100

Cc1cc2[nH]c(=O)c(O)cc(=O)c2c(C)c1[N+](=O)[O-]
IC50 (Glutamate NMDA receptor [1]): 2200 nM

O=C(Nc1ccc2[nH]c(=O)c(=O)cc(O)c2c1)C(F)(F)F
IC50 (Glutamate NMDA receptor [7]): > 300000 nM

Cc1ccc2c(O)cc(=O)c(=O)[nH]c2c1
Kb [12]: 6400 nM | Kb [13]: 9900 nM | Kb [14]: 250 nM and 470 nM | IC50 (Glutamate NMDA receptor [1]): 130 nM | Ratio [5]: 40

Cc1cccc2c(O)cc(=O)c(=O)[nH]c12
IC50 (Glutamate NMDA receptor [7]): > 300000 nM

O=c1cc(O)c2ccc(F)cc2[nH]c1=O
Kb [13]: 5300 nM | Kb [14]: 210 nM | IC50 (Glutamate NMDA receptor [1]): 490 nM | Ratio [5]: 25

Cc1cc(C)c2c(O)cc(=O)c(=O)[nH]c2c1
IC50 (Glutamate NMDA receptor [1]): 300 nM | ED50 (Mus musculus): 3.9 mg/kg

O=c1ccc(=O)c2ccccc2[nH]1
IC50 (Glutamate NMDA receptor [7]): > 300000 nM

O=c1cc(O)c2cc(Br)ccc2[nH]c1=O
IC50 (Glutamate NMDA receptor [7]): > 300000 nM

CC(=O)Nc1ccc2[nH]c(=O)c(O)cc(=O)c2c1
IC50 (Glutamate NMDA receptor [1]): > 100000 nM

Cc1ccc2[nH]c(=O)c(O)cc(=O)c2c1C
IC50 (Glutamate NMDA receptor [7]): > 300000 nM

Cc1cc2[nH]c(=O)c(O)cc(=O)c2cc1C
Kb [13]: 3800 nM | IC50 (Glutamate NMDA receptor [1]): 240 nM | ED50 (Mus musculus): 6.3 mg/kg | Kb [9]: 86 nM | Ratio [5]: 44

Cc1cc(C)c2[nH]c(=O)c(O)cc(=O)c2c1
IC50 (Glutamate NMDA receptor [7]): > 300000 nM

Cc1c[nH]c(=O)c(O)cc1=O
IC50 (Glutamate NMDA receptor [7]): > 300000 nM

Cc1ccc(C)c2c(O)cc(=O)c(=O)[nH]c12
IC50 (Glutamate NMDA receptor [7]): > 300000 nM

[N-]=[N+]=Nc1ccc2[nH]c(=O)c(=O)cc(O)c2c1
IC50 (Glutamate NMDA receptor [7]): > 300000 nM

— ChEMBL document CHEMBL1129403, “Analogs of 3-hydroxy-1H-1-benzazepine-2,5-dione: structure-activity relationship at N-methyl-D-aspartate receptor glycine sites” (J Med Chem, 1996)
